# Laboratory results as given in ChEMBL document CHEMBL3046951, “Volatile constituents from the leaves of Callicarpa japonica Thunb. and their antibacterial activities” (2004).
# Tests used:
# Assay type in all cases: functional
# [1] = tested on: Listeria monocytogenes; test: Antimicrobial activity against Listeria monocytogenes ATCC 19111 assessed as growth inhibition rate at 13.56 mg/l after 72 hr by spectrophotometry; conditions: ATCC 19111, 72 h, read-out: GI
# Method in brief: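 L. monocytogenes was grown at 30 °C in tryptic soy broth, subcultured for 18 h, and exposed to pure volatile compounds (>95% purity). Growth was followed by Bioscreen C optical density every 24 h for 72 h against a 10% Tween 80 control.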
# [2] = tested on: Vibrio parahaemolyticus; test: Antimicrobial activity against Vibrio parahaemolyticus ATCC 33844 assessed as growth inhibition rate at 13.56 mg/l after 72 hr by spectrophotometry; conditions: ATCC 33844, 72 h, read-out: GI
# [3] = tested on: Salmonella typhimurium; test: Antimicrobial activity against Salmonella enterica subsp. enterica serovar Typhimurium ATCC 14028 assessed as growth inhibition rate at 13.56 mg/l after 72 hr by spectrophotometry; conditions: ATCC 14028, 72 h, read-out: GI
# Method in brief: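 Salmonella Typhimurium ATCC 14028 grown in nutrient broth at 30 °C, precultured 24 h, then subcultured 1:100 for 18 h before testing. Single volatile compounds (>95% pure) were added. OD was read every 24 h over 72 h in a Bioscreen C, with 10% Tween 80 as the comparison control.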
# [4] = tested on: Escherichia coli; test: Antimicrobial activity against Escherichia coli O157:H7 ATCC 43894 assessed as growth inhibition rate at 13.56 mg/l after 72 hr by spectrophotometry; conditions: O157:H7 ATCC 43894, 72 h, read-out: GI
# [5] = tested on: Staphylococcus aureus; test: Antimicrobial activity against Staphylococcus aureus ATCC 25923 assessed as growth inhibition rate at 13.56 mg/l after 72 hr by spectrophotometry; conditions: ATCC 25923, 72 h, read-out: GI
# [6] = tested on: Bacillus cereus; test: Antimicrobial activity against Bacillus cereus ATCC 11778 assessed as growth inhibition rate at 13.56 mg/l after 72 hr by spectrophotometry; conditions: ATCC 11778, 72 h, read-out: GI
# Method in brief: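 Pure volatile compounds (purity >95%; one at 90%) were tested against B. cereus ATCC 11778. The strain was grown at 30 °C in nutrient broth for 24 h, then subcultured for 18 h. Optical density was read in a Bioscreen C every 24 h for 72 h, with 10% Tween 80 as the control.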
compound,measurement,setting,value
CCC/C=C/CO,inhibition of growth at 13.56 µg/mL,[1],19.2%
same,inhibition of growth at 13.56 µg/mL,[2],38.6%
same,inhibition of growth at 13.56 µg/mL,[3],29.1%
same,inhibition of growth at 13.56 µg/mL,[4],31.8%
same,inhibition of growth at 13.56 µg/mL,[5],29.5%
same,inhibition of growth at 13.56 µg/mL,[6],52.5%
